How the values were obtained:
[1] = preclinical model; cited from earlier work
RCAS-PDGF glioblastoma = experiment: Ex vivo NIRF imaging of sliced brains; assay type: in vivo, mouse; settings: RCAS-PDGF model, brain slices 48 hours after probe injection, mean±SEM
Outline: (§1)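 Test probe (1 nmol) injected via tail vein; controls were 1 nmol nonspecific RAD-peptide dye conjugate and a blocking mix (1 nmol probe plus 20 nmol unlabeled cRGD). Mice were killed at 48 h; whole brains were sliced coronally and imaged on Odyssey (800 nm channel, sensitivity 5, 21 μm resolution). Signal was background-subtracted and area-weighted, tumor vs corresponding normal brain; tumor confirmed by H&E.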

TS543 glioblastoma = experiment: Ex vivo NIRF imaging of sliced brains; assay type: in vivo, mouse; settings: TS543 model, brain slices 48 hours after probe injection, mean±SEM
Outline: as §1

U-87 MG glioblastoma = experiment: Ex vivo NIRF imaging of sliced brains; assay type: in vivo, mouse; settings: U-87 MG model, brain slices 48 hours after probe injection, mean±SEM
Outline: as §1

Row | Compound | Toxicity [1] | T/N ratio ex vivo (area-normalized fluorescence-800, tumor vs normal brain) (RCAS-PDGF glioblastoma) | T/N ratio ex vivo (area-normalized fluorescence-800, tumor vs normal brain) (TS543 glioblastoma) | T/N ratio ex vivo (area-normalized fluorescence-800, tumor vs normal brain) (U-87 MG glioblastoma)
1 | CC1(C)C(=CC=C2CCCC(C=CC3=[N+](CCCCCC(=O)[O-])c4ccc(S(=O)(=O)[O-])cc4C3(C)C)=C2Oc2ccc(S(=O)(=O)[O-])cc2)N(CCCCS(=O)(=O)[O-])c2ccc(S(=O)(=O)[O-])cc21.[Na+].[Na+].[Na+].[Na+] [IRDye 800CW] | good results |  |  | 
2 | IRDye 800CW-conjugated cyclic Arg-Ala-Asp-D-Phe-Lys (head to tail) [IRDye 800CW-RAD, IRDye 800CW-conjugated cyclic Arg-Ala-Asp-D-Phe-Lys peptide] |  | 11.6±1.1 | 11.6±1.0 | 10.5±1.0

From publication PMC3733255 (Clinical cancer research : an official journal of the …, 2012)
